Data set [1] in a line: Cytotoxicity against human Huh7.5 cells. The following applies: huh-7. The class given is cell-based. Summed up: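 Huh-7.5 hepatoma cells; read-out is the 50% cytotoxic concentration (CC50), reported as the mean of three experiments.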
Data set [2] has as its system Hepatitis C virus. Briefly: Antiviral activity against Hepatitis C virus JFH-1 J6 infected in human HuH7.5 cells assessed as inhibition of virus propagation measured after 72 hrs of transfer to fresh media. The class given is functional, organism-based, Hepacivirus hominis. The following applies: subtype 2a JFH1 J6, Huh-7, 72 h. Summed up: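 Huh-7.5 hepatoma cells, HCV 2a J6/JFH-1. Virus secreted during the initial 72 hr inhibitor-treated culture (0.001–100 µM) was used to infect fresh cells, which were cultured a second 72 hr (T2). HCV propagation was then assessed, with an NS3/NS4A protease inhibitor as positive control. Values are means of three experiments.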

For data set [3], the system named is Hepatitis C virus. Nature of the data set: Antiviral activity against Hepatitis C virus JFH-1 J6 infected in human HuH7.5 cells assessed as inhibition of virus propagation measured after 72 hrs. In kind it is functional, organism-based, Hepacivirus hominis. The following applies: subtype 2a JFH1 J6, Huh-7, 72 h. Summed up: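 Huh-7.5 hepatoma cells infected with HCV genotype 2a J6/JFH-1 were treated with inhibitor at 0.001–100 µM. […] An NS3/NS4A protease inhibitor served as positive control. Values are means of three experiments.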

Data set [4] can be described thus: Inhibition of Hepatitis C virus core protein dimerization by core dimerization assay. On the set-up: species or system Hepacivirus hominis.

In turn, `COC(=O)C1=C(C(=O)OC)[C@@H]2N(CCOCCN3c4ccccc4[C@]45CCC(=O)N(Cc6ccccc6)C4=NC(C(=O)OC)=C(C(=O)OC)[C@H]35)c3ccccc3[C@@]23CCC(=O)N(Cc2ccccc2)C3=N1` came in with a CC50 in data set [1] of over 100000 nM. Moreover, the figures for the EC50 in data set [2] and in data set [3] were 2500 nM and 480 nM, respectively. Besides, the IC50 in data set [4] was 98 nM.
The matching figures for `COC(=O)C1=C(C(=O)OC)[C@@H]2N(CCCN3c4ccccc4[C@]45CCC(=O)N(Cc6ccccc6)C4=NC(C(=O)OC)=C(C(=O)OC)[C@H]35)c3ccccc3[C@@]23CCC(=O)N(Cc2ccccc2)C3=N1`: over 36000 nM, 735 nM, 88 nM and 2900 nM.
The matching figures for `COC(=O)C1=C(C(=O)OC)[C@@H]2N(CCCCCN3c4ccccc4[C@]45CCC(=O)N(Cc6ccccc6)C4=NC(C(=O)OC)=C(C(=O)OC)[C@H]35)c3ccccc3[C@@]23CCC(=O)N(Cc2ccccc2)C3=N1` (mixture of isomers): over 36000 nM, 29900 nM, 90 nM and 720 nM.
For `COC(=O)C1=C(C(=O)OC)[C@@H]2N(CCCCCn3cc(-c4ccc(OC)cc4C)nn3)c3ccccc3[C@@]23CCC(=O)N(Cc2ccccc2)C3=N1` (racemic), in that order: over 100000 nM, 1100 nM, 1400 nM and 92 nM.
For the molecule `COC(=O)C1=C(C(=O)OC)[C@@H]2N(CCCCCn3cc(CNC(C)=O)nn3)c3ccccc3[C@@]23CCC(=O)N(Cc2ccccc2)C3=N1` (racemic), the CC50 in data set [1] was found to be 150000 nM. The EC50 in data set [2] came to 56200 nM; in data set [3] it was 26200 nM. The same molecule had an IC50 in data set [4] of 341 nM.
Turning to `COc1ccc2c(O[C@@H]3C[C@H]4C(=O)N[C@]5(C(=O)O)C[C@H]5/C=C\CCCCC[C@H](NC(=O)OC5CCCC5)C(=O)N4C3)cc(-c3csc(NC(C)C)n3)nc2c1` [CILUPREVIR], the EC50 in data set [2] worked out at 71 nM; in data set [3], 72 nM.

The term CC50 denotes the concentration giving 50% cytotoxicity. High values mean lower toxicity to the cells, low ones greater toxicity to the cells. As a reminder, the EC50 is the concentration that produces a half-maximal response. Broadly, the IC50 is the midpoint of a concentration-inhibition curve. Low values mean greater potency, high ones weaker potency.

The values above are taken from ChEMBL document CHEMBL1759845, “Potent inhibitors of hepatitis C core dimerization as new leads for anti-hepatitis C agents” (Bioorg Med Chem Lett, 2011).
